Results pooled from the literature.
EGFR T790M: Epidermal growth factor receptor (EGFR, Homo sapiens, UniProt P00533, T790M)
EGFR: Epidermal growth factor receptor (EGFR, Homo sapiens, UniProt P00533)
EGFR del747-750/T751S: Epidermal growth factor receptor (EGFR, Homo sapiens, UniProt P00533, del747-750/T751S)
EGFR del746-750: Epidermal growth factor receptor (EGFR, Homo sapiens, UniProt P00533, del746-750)
EGFR del752-759: Epidermal growth factor receptor (EGFR, Homo sapiens, UniProt P00533, del752-759)
EGFR L858R: Epidermal growth factor receptor (EGFR, Homo sapiens, UniProt P00533, L858R)
EGFR G719C: Epidermal growth factor receptor (EGFR, Homo sapiens, UniProt P00533, G719C)
EGFR del747-752/P753S: Epidermal growth factor receptor (EGFR, Homo sapiens, UniProt P00533, del747-752/P753S)
EGFR L858R/T790M: Epidermal growth factor receptor (EGFR, Homo sapiens, UniProt P00533, L858R/T790M)
EGFR G719S: Epidermal growth factor receptor (EGFR, Homo sapiens, UniProt P00533, G719S)
EGFR A750P/del747-749: Epidermal growth factor receptor (EGFR, Homo sapiens, UniProt P00533, A750P/del747-749)

CN(c1nccc(-c2cnn3ncccc23)n1)C1CC1 — remaining binding (EGFR T790M; binding; 1 µM): 100%
O=C(c1ccc(Nc2nccc(-c3cc4ccccc4s3)n2)cc1)N1CCC(N2CCCC2)CC1 — remaining binding (EGFR; binding, competition with immobilised ligand; 1 µM): 97%
C[C@@H]1CCN(c2nccc(-c3cnn4ncccc34)n2)C1 — remaining binding (EGFR T790M; binding; 1 µM): 79%
O=C(O)[C@H]1[C@H](Cn2nnc3ccccc3c2=O)CC[C@@H]1C(=O)c1ccc(OCCC2CCOCC2)cc1 — remaining binding (EGFR del747-750/T751S; cell-free assay, competition with immobilised ligand; 1 µM): 65%
CNC(=O)[C@@H]1CC[C@@H](n2c(-c3ccc4cnccc4c3)nc3ccc(C(=O)NCc4cccc(C(N)=O)c4)cc32)C1 — remaining binding (EGFR del746-750; binding, competition with immobilised ligand; 1 µM): 90%
O=C(NCCCN1CCOCC1)c1ccc(Nc2nccc(-c3cc4ccccc4s3)n2)cc1 — remaining binding (EGFR del752-759; binding, competition with immobilised ligand; 1 µM): 100%
CCC(=N\O)/C(C)=C/c1ccc(F)cc1 — remaining binding (EGFR L858R; cell-free assay, competition with immobilised ligand; 1 µM): 65%
O=C(c1ccc(Nc2ncc(Cl)c(-c3cc4ccccc4s3)n2)cc1)N1CCC(N2CCCC2)CC1 — remaining binding (EGFR G719C; binding, competition with immobilised ligand; 1 µM): 88%
Nc1ncc2c(n1)-c1c([nH]c3ccc(C#CC4CC4)cc13)CCCC2 — remaining binding (EGFR L858R; binding, competition with immobilised ligand; 1 µM): 100%
CCN1CCN(Cc2ccc(C(=O)Nc3ccc(C)c(Oc4ccc5c(c4)CC(=O)N5)c3)cc2C(F)(F)F)CC1 — remaining binding (EGFR L858R; binding, competition with immobilised ligand; 1 µM): 100%
c1cncc(-c2cccc(Nc3nccc(NC4CCCCC4)n3)c2)c1 — remaining binding (EGFR del747-752/P753S; binding, competition with immobilised ligand; 10 µM): 42%
c1cnn2ncc(-c3ccnc(N4CCC45COC5)n3)c2c1 — remaining binding (EGFR L858R/T790M; binding; 1 µM): 65%
CC(=O)Nc1c(C(C)=O)c(=O)n(C)c2nc(-c3ccc(Cl)cc3Cl)c(-c3ccc(Cl)cc3)cc12 — remaining binding (EGFR del747-750/T751S; cell-free assay, competition with immobilised ligand; 1 µM): 100%
O=C(NCCCN1CCOCC1)c1ccc(Nc2ncc(Cl)c(-c3ccc(Cl)s3)n2)cc1 — remaining binding (EGFR G719S; binding, competition with immobilised ligand; 1 µM): 100%
CS(=O)(=O)N1CCCC(NC(=O)[C@H](CCC2CCCCC2)NC(=O)c2ccc(CNc3ncnc4c3nnn4-c3ccccc3)cc2)C1 (stereo partly drawn) — remaining binding (EGFR del747-752/P753S; cell-free assay, competition with immobilised ligand; 0.1 µM): 66%
COc1ccnn2ncc(-c3ccnc(N(C)C)n3)c12 — remaining binding (EGFR; binding; 1 µM): 79%
CN1CCN(c2ccc(Nc3nccc(-c4ccccc4)n3)cc2C(F)(F)F)CC1 — remaining binding (EGFR del752-759; binding; 10 µM): 100%
CNC(=O)Nc1ccc2c(c1)[C@@]1(CC2)OC(=O)N(CC(=O)N(Cc2ccc(F)cc2)[C@@H](C)C(F)(F)F)C1=O — remaining binding (EGFR A750P/del747-749; cell-free assay, competition with immobilised ligand; 1 µM): 96%
O=C(c1ccc(Nc2ncc(Cl)c(-c3ccc(Cl)s3)n2)cc1)N1CCC(N2CCCC2)CC1 — remaining binding (EGFR del746-750; binding, competition with immobilised ligand; 1 µM): 90%
O=C(Nc1c[nH]nc1C(=O)NC1CCNCC1)c1cc(F)cc(F)c1 — remaining binding (EGFR L858R/T790M; binding, competition with immobilised ligand; 1 µM): 100%
C[C@H](c1ccc(F)cc1)N(Cc1cccc(C(=O)O)c1)C(=O)c1cnc2ccccc2c1 — remaining binding (EGFR G719S; cell-free assay, competition with immobilised ligand; 1 µM): 100%
COc1cnc(Nc2cccc(S(N)(=O)=O)c2)nc1N1CCN(c2ccccc2)C(=O)C1 — remaining binding (EGFR A750P/del747-749; binding, competition with immobilised ligand; 1 µM): 92%
CC(=O)C1=C(C)N(c2cccc(C(F)(F)F)c2)C(=O)N[C@@H]1c1ccc(C#N)nc1 — remaining binding (EGFR G719C; cell-free assay, competition with immobilised ligand; 1 µM): 100%
F[C@@H]1CCN(c2nccc(-c3cnn4ncccc34)n2)C1 — remaining binding (EGFR G719S; binding; 1 µM): 100%
CN1CCN(c2ccc(Nc3nccc(-c4cccc([N+](=O)[O-])c4)n3)cc2C(F)(F)F)CC1 — remaining binding (EGFR G719S; binding; 10 µM): 98%
CC1CCCN1c1nccc(-c2cnn3ncccc23)n1 (stereo not drawn) — remaining binding (EGFR L858R; binding; 1 µM): 100%
COc1cnc(Nc2cccc(S(N)(=O)=O)c2)nc1N1CCN(c2ccccc2)CC1 — remaining binding (EGFR G719C; binding, competition with immobilised ligand; 1 µM): 100%
CN(C)c1ncc(F)c(-c2cnn3ncccc23)n1 — remaining binding (EGFR del746-750; binding; 1 µM): 100%
O=C(NCC1CCOCC1)c1n[nH]cc1NC(=O)c1c(F)cccc1F — remaining binding (EGFR T790M; binding, competition with immobilised ligand; 1 µM): 93%
Cc1cnc(Nc2ccc(C(=O)N3CCC(N4CCCC4)CC3)cc2)nc1-c1cc2ccccc2s1 — remaining binding (EGFR del747-750/T751S; binding, competition with immobilised ligand; 1 µM): 97%
COc1ncc2cc3ccccc3nc2c1C#N — remaining binding (EGFR L858R; cell-free assay, competition with immobilised ligand; 5 µM): 99%
CCOCCn1cc(C(=O)Nc2ccc(-n3nc(-c4cccnc4)cc3C(F)(F)F)cn2)ccc1=O — remaining binding (EGFR del747-750/T751S; cell-free assay, competition with immobilised ligand; 1 µM): 100%
N[C@@H]1CCN(c2nccc(-c3cnn4ncccc34)n2)C1 — remaining binding (EGFR L858R/T790M; binding; 1 µM): 100%
